Experimental data of several laboratories.
Compare with care: the assays were run in different laboratories.
Target: Calcium/calmodulin-dependent protein kinase type 1B (PNCK, Homo sapiens, UniProt Q6P2M8)
Concentration: 1 µM

| Compound | test | remaining binding |
| --- | --- | --- |
| CCCOc1ccc([C@H]2[C@H](C(=O)O)[C@@H](c3ccc4c(c3)OCO4)CN2CC(=O)Nc2c(CC)cccc2CC)cc1 | cell-free assay, competition with immobilised ligand | 77% |
| O=C(c1ccc(Nc2ncc(Cl)c(-c3cc4ccccc4s3)n2)cc1)N1CCC(N2CCCC2)CC1 | binding, competition with immobilised ligand | 62% |
| C[C@@H]1CCN(c2nccc(-c3cnn4ncccc34)n2)C1 | binding | 89% |
| CC(=O)c1c(NS(C)(=O)=O)c2cc(-c3ccc(Cl)cc3)c(-c3ccc(Cl)cc3Cl)nc2n(C)c1=O | cell-free assay, competition with immobilised ligand | 100% |
| Cc1cnn2ncc(-c3ccnc(N(C)C)n3)c2c1 | binding | 97% |
| CNCc1ccccc1-c1csc([C@H](C)Nc2nc(C)nc3cc(OC)c(OC)cc23)c1 | cell-free assay, competition with immobilised ligand | 100% |
| c1cnn2ncc(-c3ccnc(N4CCC45COC5)n3)c2c1 | binding | 81% |
| CC(=O)N1CCC(c2ccc(C(=O)NC(=N)N)cc2C(F)(F)F)CC1 | cell-free assay, competition with immobilised ligand | 100% |
| CN(C)c1nccc(-c2cnc3ncccn23)n1 | binding | 62% |
| CC(C)(O)c1cncc(-c2nc3ccc(F)cc3n2C2CC2)c1 | cell-free assay, competition with immobilised ligand | 100% |
| CN(c1nccc(-c2cnn3ncccc23)n1)C1CC1 | binding | 98% |
| COc1cc(-c2cn(C3CCc4ccccc4N(CC(F)(F)F)C3=O)nn2)ccc1-n1ccc(C)n1 (stereo not shown) | cell-free assay, competition with immobilised ligand | 100% |
| Nc1ncc2c(n1)-c1c([nH]c3ccc(C#CC4CC4)cc13)CCCC2 | binding, competition with immobilised ligand | 79% |
| N[C@@H]1CCN(c2nccc(-c3cnn4ncccc34)n2)C1 | binding | 100% |
| Cc1cnc(Nc2ccc(C(=O)N3CCC(N4CCCC4)CC3)cc2)nc1-c1cc2ccccc2s1 | binding, competition with immobilised ligand | 36% |
| CNC(=O)[C@@H]1CC[C@@H](n2c(-c3ccc4cnccc4c3)nc3ccc(C(=O)NCc4cccc(C(N)=O)c4)cc32)C1 | binding, competition with immobilised ligand | 85% |
| O=C(c1ccc(Nc2ncc(Cl)c(-c3ccc(Cl)s3)n2)cc1)N1CCC(N2CCCC2)CC1 | binding, competition with immobilised ligand | 56% |
| COc1cnc(Nc2cccc(S(N)(=O)=O)c2)nc1N1CCN(c2ccccc2)CC1 | binding, competition with immobilised ligand | 92% |
| O=C(NCC1CCOCC1)c1n[nH]cc1NC(=O)c1c(F)cccc1F | binding, competition with immobilised ligand | 87% |
